MIC data for 5 compounds are collected here from ChEMBL document CHEMBL1275458, “First molecular characterization of group B streptococci with reduced penicillin susceptibility” (2008).

Experiment [1] relates to Streptococcus agalactiae. Nature of the experiment: Antimicrobial activity against penicillin-resistant Streptococcus agalactiae B514 by agar dilution method. The class given is functional. A digest of the protocol: (§1)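 Agar dilution MICs run per the CLSI recommendation. S. pneumoniae ATCC 49619 was included as the quality control strain. β-lactams tested were penicillin G, penicillin V, ampicillin, oxacillin, cefazolin, cefepime, cefotaxime, ceftizoxime and meropenem. Test strains were S. agalactiae clinical sputum isolates and ATCC strains BAA-611 and 12403.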
In general terms: Agar dilution tests growth on a series of plates holding different concentrations.

The test system of experiment [2] is Streptococcus agalactiae. Put plainly: Antimicrobial activity against penicillin-susceptible Streptococcus agalactiae ATCC BAA-611 by agar dilution method.
Experiment [3] has as its system Streptococcus agalactiae. Nature of the experiment: Antimicrobial activity against penicillin-resistant Streptococcus agalactiae B503 by agar dilution method. The experiment is classed as functional. A digest of the protocol:
as §1

In experiment [4] the test system is Streptococcus agalactiae. Nature of the experiment: Antimicrobial activity against penicillin-resistant Streptococcus agalactiae B7 by agar dilution method. The experiment is classed as functional. A digest of the protocol: as §1
For experiment [5], the system named is Streptococcus agalactiae. Nature of the experiment: Antimicrobial activity against penicillin-resistant Streptococcus agalactiae ATCC BAA-611 harboring PBP-2X V405A mutant gene by agar dilution method. The experiment is classed as functional. A digest of the protocol:
as §1

The test system of experiment [6] is Streptococcus agalactiae. Nature of the experiment: Antimicrobial activity against penicillin-resistant Streptococcus agalactiae B40 by agar dilution method. The class given is functional. A digest of the protocol: as §1
Experiment [7] concerns Streptococcus agalactiae. Put plainly: Antimicrobial activity against penicillin-resistant Streptococcus agalactiae B8 by agar dilution method. The class given is functional. A digest of the protocol: as §1
Experiment [8] has as its system Streptococcus agalactiae. Nature of the experiment: Antimicrobial activity against penicillin-resistant Streptococcus agalactiae B502 by agar dilution method. The class given is functional. In short, it runs like this:
as §1

The subject of experiment [9] is Streptococcus agalactiae. Put plainly: Antimicrobial activity against penicillin-resistant Streptococcus agalactiae ATCC BAA-611 harboring PBP-2X Q557E mutant gene by agar dilution method. The experiment is classed as functional. In short, it runs like this: as §1
For experiment [10], the system named is Streptococcus agalactiae. Nature of the experiment: Antimicrobial activity against penicillin-resistant Streptococcus agalactiae B10 by agar dilution method. The class given is functional. A digest of the protocol:
as §1

Experiment [11] has as its system Streptococcus agalactiae. Put plainly: Antimicrobial activity against penicillin-resistant Streptococcus agalactiae B516 by agar dilution method. The experiment is classed as functional. In short, it runs like this:
as §1

For experiment [12], the system named is Streptococcus agalactiae. Nature of the experiment: Antimicrobial activity against penicillin-resistant Streptococcus agalactiae B513 by agar dilution method. The experiment is classed as functional. In short, it runs like this:
as §1

The subject of experiment [13] is Streptococcus agalactiae. Put plainly: Antimicrobial activity against penicillin-resistant Streptococcus agalactiae B68 by agar dilution method. The class given is functional. A digest of the protocol: as §1
In experiment [14] the test system is Streptococcus agalactiae. Nature of the experiment: Antimicrobial activity against penicillin-resistant Streptococcus agalactiae B6 by agar dilution method. The experiment is classed as functional. In short, it runs like this:
as §1

Experiment [15] concerns Streptococcus agalactiae. Nature of the experiment: Antimicrobial activity against penicillin-resistant Streptococcus agalactiae B12 by agar dilution method. The class given is functional. In short, it runs like this: as §1
The subject of experiment [16] is Streptococcus agalactiae. Nature of the experiment: Antimicrobial activity against penicillin-susceptible Streptococcus agalactiae ATCC 12403 by agar dilution method.
The subject of experiment [17] is Streptococcus pneumoniae. Nature of the experiment: Antimicrobial activity against Streptococcus pneumoniae ATCC 49619 by agar dilution method. The experiment is classed as functional. In short, it runs like this: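 MIC by agar dilution per CLSI recommendations. The strain is a penicillin-susceptible S. pneumoniae quality-control strain, run alongside the clinical GBS isolates. β-lactams tested were penicillin G, penicillin V, ampicillin, oxacillin, cefazolin, cefepime, cefotaxime, ceftizoxime and meropenem.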

Experiment [18] concerns Streptococcus agalactiae. Put plainly: Antimicrobial activity against penicillin-resistant Streptococcus agalactiae B60 by agar dilution method. The class given is functional. In short, it runs like this:
as §1

Experiment [19] has as its system Streptococcus agalactiae. Put plainly: Antimicrobial activity against penicillin-resistant Streptococcus agalactiae B1 by agar dilution method. The experiment is classed as functional. A digest of the protocol: as §1

Each structure is given as a SMILES string. Converted amounts (≈) assume the structure as drawn.

Consider `CO/N=C(\C(=O)N[C@@H]1C(=O)N2C(C(=O)O)=CCS[C@H]12)c1csc(N)n1` [CEFTIZOXIME], for which the MIC (usually the least concentration at which growth counts as inhibited) in experiment [1] came to 32 µg/mL (≈ 83.5 µM); in experiment [2], 0.12 µg/mL (≈ 0.313 µM); in experiment [3] it was 16 µg/mL (≈ 41.7 µM); in [4], 4 µg/mL (≈ 10.4 µM); in experiment [5] it was 16 µg/mL (≈ 41.7 µM); in experiment [6], 32 µg/mL (≈ 83.5 µM). The MIC in experiment [7] is 64 µg/mL (≈ 167 µM); in [8], 16 µg/mL (≈ 41.7 µM); in experiment [9], 32 µg/mL (≈ 83.5 µM); in experiment [10], 16 µg/mL (≈ 41.7 µM); in experiment [11], 16 µg/mL (≈ 41.7 µM); in experiment [12], 64 µg/mL (≈ 167 µM). In addition, the MIC in experiment [13] turned out to be 4 µg/mL (≈ 10.4 µM); in [14], 32 µg/mL (≈ 83.5 µM); in experiment [15] it was 32 µg/mL (≈ 83.5 µM); in [16], 0.12 µg/mL (≈ 0.313 µM); in experiment [17], 0.12 µg/mL (≈ 0.313 µM); in experiment [18] it was 32 µg/mL (≈ 83.5 µM). The compound further came in with an MIC in [19] of 128 µg/mL (≈ 334 µM).
`C[C@@H](O)[C@H]1C(=O)N2C(C(=O)O)=C(S[C@@H]3CN[C@H](C(=O)N(C)C)C3)[C@H](C)[C@H]12` [MEROPENEM]: the MIC in [1] worked out at 0.25 µg/mL (≈ 0.652 µM); in experiment [2] it was 0.03 µg/mL (≈ 0.0782 µM); in [3], 0.12 µg/mL (≈ 0.313 µM); in [4] it was 0.25 µg/mL (≈ 0.652 µM); in experiment [5] it was 0.12 µg/mL (≈ 0.313 µM); in experiment [6] it was 0.06 µg/mL (≈ 0.156 µM). In addition, the MIC in [7] was 0.12 µg/mL (≈ 0.313 µM); in [8] it was 0.25 µg/mL (≈ 0.652 µM); in [9] it was 0.12 µg/mL (≈ 0.313 µM); in [10] it was 0.06 µg/mL (≈ 0.156 µM); in experiment [11], 0.12 µg/mL (≈ 0.313 µM); in experiment [12], 0.25 µg/mL (≈ 0.652 µM). For the same compound, the MIC amounted to 0.12 µg/mL (≈ 0.313 µM) in [13]; 0.06 µg/mL (≈ 0.156 µM) in [14]; 0.25 µg/mL (≈ 0.652 µM) in [15]; 0.03 µg/mL (≈ 0.0782 µM) in experiment [16]; 0.06 µg/mL (≈ 0.156 µM) in [17]; 0.12 µg/mL (≈ 0.313 µM) in [18]. Also, inhibition of growth in experiment [19] (MIC) required 0.06 µg/mL (≈ 0.156 µM).
In the case of `Cc1onc(-c2ccccc2)c1C(=O)N[C@@H]1C(=O)N2[C@@H]1SC(C)(C)[C@@H]2C(=O)O` [OXACILLIN], the minimal inhibitory concentration (MIC) in experiment [1] worked out at 4 µg/mL (≈ 9.96 µM); in experiment [2] it was 0.25 µg/mL (≈ 0.623 µM); in experiment [3], 2 µg/mL (≈ 4.98 µM); in [4] it was 2 µg/mL (≈ 4.98 µM); in [5], 2 µg/mL (≈ 4.98 µM); in experiment [6], 8 µg/mL (≈ 19.9 µM). Also, the MIC in experiment [7] came to 4 µg/mL (≈ 9.96 µM); in experiment [8], 4 µg/mL (≈ 9.96 µM); in experiment [9], 4 µg/mL (≈ 9.96 µM); in experiment [10] it was 4 µg/mL (≈ 9.96 µM); in experiment [11], 4 µg/mL (≈ 9.96 µM); in experiment [12] it was 8 µg/mL (≈ 19.9 µM). The MIC is 4 µg/mL (≈ 9.96 µM) in [13]; 4 µg/mL (≈ 9.96 µM) in [14]; 4 µg/mL (≈ 9.96 µM) in experiment [15]; 0.25 µg/mL (≈ 0.623 µM) in experiment [16]; 1 µg/mL (≈ 2.49 µM) in experiment [17]; 4 µg/mL (≈ 9.96 µM) in experiment [18]. Moreover, in [19], the MIC turned out to be 4 µg/mL (≈ 9.96 µM).
On to `CC1(C)S[C@@H]2[C@H](NC(=O)Cc3ccccc3)C(=O)N2[C@H]1C(=O)O` [PENICILLIN G], for which the MIC in experiment [1] came to 0.25 µg/mL (≈ 0.748 µM); in experiment [2] it was 0.06 µg/mL (≈ 0.179 µM); in experiment [3], 0.25 µg/mL (≈ 0.748 µM); in experiment [4], 0.25 µg/mL (≈ 0.748 µM); in experiment [5] it was 0.25 µg/mL (≈ 0.748 µM); in experiment [6] it was 0.5 µg/mL (≈ 1.5 µM). For the same compound, the MIC is 0.25 µg/mL (≈ 0.748 µM) in experiment [7]; 0.5 µg/mL (≈ 1.5 µM) in experiment [8]; 0.5 µg/mL (≈ 1.5 µM) in experiment [9]; 0.5 µg/mL (≈ 1.5 µM) in experiment [10]; 0.25 µg/mL (≈ 0.748 µM) in experiment [11]; 1 µg/mL (≈ 2.99 µM) in experiment [12]. Moreover, the MIC in experiment [13] turned out to be 0.5 µg/mL (≈ 1.5 µM); in experiment [14], 0.25 µg/mL (≈ 0.748 µM); in experiment [15] it was 0.25 µg/mL (≈ 0.748 µM); in experiment [16] it was 0.06 µg/mL (≈ 0.179 µM); in experiment [17] it was 0.25 µg/mL (≈ 0.748 µM); in [18] it was 0.25 µg/mL (≈ 0.748 µM). In [19], the MIC was 0.5 µg/mL (≈ 1.5 µM).
As to `CC1(C)S[C@@H]2[C@H](NC(=O)COc3ccccc3)C(=O)N2[C@H]1C(=O)O` [PENICILLIN V], the minimum inhibitory concentration (MIC) in experiment [1] is 0.25 µg/mL (≈ 0.713 µM); in experiment [2], 0.03 µg/mL (≈ 0.0856 µM); in experiment [3], 0.12 µg/mL (≈ 0.342 µM); in experiment [4], 0.12 µg/mL (≈ 0.342 µM); in experiment [5] it was 0.12 µg/mL (≈ 0.342 µM); in [6], 0.5 µg/mL (≈ 1.43 µM). In addition, the MIC in experiment [7] was found to be 0.25 µg/mL (≈ 0.713 µM); in [8], 0.25 µg/mL (≈ 0.713 µM); in experiment [9] it was 0.5 µg/mL (≈ 1.43 µM); in experiment [10], 0.25 µg/mL (≈ 0.713 µM); in experiment [11], 0.25 µg/mL (≈ 0.713 µM); in experiment [12] it was 1 µg/mL (≈ 2.85 µM). Further, the minimal inhibitory concentration (MIC) in experiment [13] stood at 0.25 µg/mL (≈ 0.713 µM); in [14] it was 0.5 µg/mL (≈ 1.43 µM); in [15], 0.5 µg/mL (≈ 1.43 µM); in [16] it was 0.03 µg/mL (≈ 0.0856 µM); in [17], 0.5 µg/mL (≈ 1.43 µM); in experiment [18] it was 0.25 µg/mL (≈ 0.713 µM). Moreover, the MIC in experiment [19] was determined as 0.25 µg/mL (≈ 0.713 µM).
